Laboratory results from ChEMBL document CHEMBL1938337, “Discovery of novel, potent, and selective inhibitors of 3-phosphoinositide-dependent kinase (PDK1)” (J Med Chem, 2011).

Key:
[1] = molecular target: T1, Tyrosine-protein kinase JAK3 (Homo sapiens) (UniProt P52333); assay: Inhibition of JAK3 at 1 uM
T1 sequence (whole entry): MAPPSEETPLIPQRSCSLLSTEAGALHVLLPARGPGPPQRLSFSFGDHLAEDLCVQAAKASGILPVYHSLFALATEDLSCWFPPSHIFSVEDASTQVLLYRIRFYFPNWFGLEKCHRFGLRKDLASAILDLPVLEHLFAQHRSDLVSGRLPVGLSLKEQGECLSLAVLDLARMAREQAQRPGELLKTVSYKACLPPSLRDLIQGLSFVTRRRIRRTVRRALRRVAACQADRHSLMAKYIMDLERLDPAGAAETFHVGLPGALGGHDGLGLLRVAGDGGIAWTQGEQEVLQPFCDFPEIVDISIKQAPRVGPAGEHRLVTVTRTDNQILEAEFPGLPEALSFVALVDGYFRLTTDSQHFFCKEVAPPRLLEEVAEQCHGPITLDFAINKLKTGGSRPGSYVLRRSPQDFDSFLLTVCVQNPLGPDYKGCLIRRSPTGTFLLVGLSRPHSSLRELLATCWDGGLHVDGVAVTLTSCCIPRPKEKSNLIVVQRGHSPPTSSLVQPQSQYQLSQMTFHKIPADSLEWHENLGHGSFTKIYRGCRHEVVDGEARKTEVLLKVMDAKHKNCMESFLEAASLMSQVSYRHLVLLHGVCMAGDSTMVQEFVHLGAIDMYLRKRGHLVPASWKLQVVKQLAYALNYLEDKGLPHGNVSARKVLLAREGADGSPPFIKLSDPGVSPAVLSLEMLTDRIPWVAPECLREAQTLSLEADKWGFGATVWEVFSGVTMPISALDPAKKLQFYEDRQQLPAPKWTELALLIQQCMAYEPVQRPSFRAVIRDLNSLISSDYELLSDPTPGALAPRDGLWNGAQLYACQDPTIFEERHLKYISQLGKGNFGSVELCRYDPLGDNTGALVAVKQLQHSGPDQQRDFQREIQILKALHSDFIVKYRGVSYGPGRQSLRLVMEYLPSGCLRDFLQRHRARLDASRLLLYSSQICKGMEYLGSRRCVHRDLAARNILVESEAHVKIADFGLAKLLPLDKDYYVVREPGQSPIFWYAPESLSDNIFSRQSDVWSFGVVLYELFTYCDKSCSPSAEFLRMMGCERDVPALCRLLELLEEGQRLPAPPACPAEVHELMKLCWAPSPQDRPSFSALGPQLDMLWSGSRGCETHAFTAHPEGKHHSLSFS

[2] = molecular target: RAC-alpha serine/threonine-protein kinase (Homo sapiens, UniProt P31749); assay: Inhibition of His-tagged AKT1 using 5FAM-GRPRTSSFAEGCONH2 as substrate by fluorescence based assay
RAC-alpha serine/threonine-protein kinase, sequence (P31749 whole entry): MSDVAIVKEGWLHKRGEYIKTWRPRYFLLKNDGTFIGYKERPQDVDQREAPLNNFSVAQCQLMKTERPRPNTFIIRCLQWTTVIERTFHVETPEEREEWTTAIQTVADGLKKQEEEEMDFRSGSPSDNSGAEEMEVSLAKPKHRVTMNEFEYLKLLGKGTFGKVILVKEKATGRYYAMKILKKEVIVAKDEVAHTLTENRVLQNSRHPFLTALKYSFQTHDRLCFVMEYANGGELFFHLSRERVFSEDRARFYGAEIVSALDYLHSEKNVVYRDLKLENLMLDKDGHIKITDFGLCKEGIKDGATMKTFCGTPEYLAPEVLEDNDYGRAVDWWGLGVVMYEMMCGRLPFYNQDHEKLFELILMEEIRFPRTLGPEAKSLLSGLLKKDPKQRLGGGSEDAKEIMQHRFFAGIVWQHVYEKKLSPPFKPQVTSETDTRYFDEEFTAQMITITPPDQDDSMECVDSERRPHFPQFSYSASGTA

[3] = molecular target: Ephrin type-A receptor 2 (Homo sapiens) (UniProt P29317); assay: Inhibition of EPHA2 at 1 uM
Ephrin type-A receptor 2 (Homo sapiens), sequence (P29317 whole entry): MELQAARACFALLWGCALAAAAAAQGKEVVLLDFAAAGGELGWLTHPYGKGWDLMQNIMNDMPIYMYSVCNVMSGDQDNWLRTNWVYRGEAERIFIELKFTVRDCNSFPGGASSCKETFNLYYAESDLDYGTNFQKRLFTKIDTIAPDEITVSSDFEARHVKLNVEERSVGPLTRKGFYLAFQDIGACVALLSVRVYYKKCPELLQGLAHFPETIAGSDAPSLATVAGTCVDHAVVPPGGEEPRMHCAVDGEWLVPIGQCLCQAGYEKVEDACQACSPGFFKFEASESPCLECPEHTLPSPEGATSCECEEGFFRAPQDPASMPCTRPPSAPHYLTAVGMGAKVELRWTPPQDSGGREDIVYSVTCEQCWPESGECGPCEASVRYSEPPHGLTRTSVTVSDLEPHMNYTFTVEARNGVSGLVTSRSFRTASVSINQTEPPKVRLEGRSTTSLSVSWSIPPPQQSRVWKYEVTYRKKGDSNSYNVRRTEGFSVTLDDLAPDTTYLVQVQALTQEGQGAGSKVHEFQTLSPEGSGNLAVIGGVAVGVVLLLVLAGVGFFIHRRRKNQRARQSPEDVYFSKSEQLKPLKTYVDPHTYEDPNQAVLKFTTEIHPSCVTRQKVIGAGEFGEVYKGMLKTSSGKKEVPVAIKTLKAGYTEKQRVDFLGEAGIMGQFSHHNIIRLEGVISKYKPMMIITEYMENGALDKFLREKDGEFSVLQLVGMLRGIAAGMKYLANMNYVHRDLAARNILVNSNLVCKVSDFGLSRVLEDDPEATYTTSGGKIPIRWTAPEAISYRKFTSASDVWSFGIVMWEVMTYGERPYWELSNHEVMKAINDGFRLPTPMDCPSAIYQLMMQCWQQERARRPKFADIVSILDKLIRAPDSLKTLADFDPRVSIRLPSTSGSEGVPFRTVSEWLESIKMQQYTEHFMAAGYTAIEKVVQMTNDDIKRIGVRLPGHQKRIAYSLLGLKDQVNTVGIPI

[4] = molecular target: Vascular endothelial growth factor receptor 2 (Homo sapiens) (UniProt P35968); assay: Inhibition of KDR at 1 uM
Vascular endothelial growth factor receptor 2 (Homo sapiens), sequence (P35968 whole entry): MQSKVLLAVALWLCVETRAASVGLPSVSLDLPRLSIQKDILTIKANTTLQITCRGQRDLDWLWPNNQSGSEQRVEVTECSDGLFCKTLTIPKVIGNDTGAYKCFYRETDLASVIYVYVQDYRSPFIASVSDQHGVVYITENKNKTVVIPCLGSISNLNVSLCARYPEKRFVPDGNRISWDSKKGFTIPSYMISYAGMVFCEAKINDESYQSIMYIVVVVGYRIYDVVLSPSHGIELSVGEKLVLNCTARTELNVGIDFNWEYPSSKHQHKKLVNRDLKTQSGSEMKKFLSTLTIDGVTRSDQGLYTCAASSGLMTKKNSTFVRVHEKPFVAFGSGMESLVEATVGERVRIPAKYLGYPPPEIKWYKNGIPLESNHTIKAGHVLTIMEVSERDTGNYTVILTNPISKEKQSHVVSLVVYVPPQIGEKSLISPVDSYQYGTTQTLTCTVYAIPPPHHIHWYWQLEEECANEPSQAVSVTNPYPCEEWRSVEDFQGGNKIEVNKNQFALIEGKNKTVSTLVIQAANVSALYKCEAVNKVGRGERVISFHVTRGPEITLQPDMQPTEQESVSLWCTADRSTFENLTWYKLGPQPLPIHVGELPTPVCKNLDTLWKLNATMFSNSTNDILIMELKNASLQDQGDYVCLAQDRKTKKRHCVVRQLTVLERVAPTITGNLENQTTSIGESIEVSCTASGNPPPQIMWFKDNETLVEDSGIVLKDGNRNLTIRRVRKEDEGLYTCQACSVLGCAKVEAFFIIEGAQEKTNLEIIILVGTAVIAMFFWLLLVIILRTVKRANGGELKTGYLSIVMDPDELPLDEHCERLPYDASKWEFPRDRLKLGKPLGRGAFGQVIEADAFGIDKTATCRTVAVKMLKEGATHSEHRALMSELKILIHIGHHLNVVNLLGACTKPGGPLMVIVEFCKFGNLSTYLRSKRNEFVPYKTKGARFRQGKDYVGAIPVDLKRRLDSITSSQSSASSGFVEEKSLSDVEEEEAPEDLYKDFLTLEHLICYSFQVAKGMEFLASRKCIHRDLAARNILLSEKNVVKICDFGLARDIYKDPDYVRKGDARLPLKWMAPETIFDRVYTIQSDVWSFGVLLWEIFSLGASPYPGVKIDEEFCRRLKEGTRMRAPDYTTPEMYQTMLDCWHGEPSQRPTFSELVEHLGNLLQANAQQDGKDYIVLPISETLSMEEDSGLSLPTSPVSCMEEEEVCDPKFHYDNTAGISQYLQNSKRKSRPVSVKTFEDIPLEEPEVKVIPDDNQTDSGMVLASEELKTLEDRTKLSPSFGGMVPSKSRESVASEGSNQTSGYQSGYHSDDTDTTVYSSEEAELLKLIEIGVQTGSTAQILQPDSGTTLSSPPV

[5] = molecular target: Fibroblast growth factor receptor 1 (Homo sapiens) (UniProt P11362); assay: Inhibition of FGFR1 at 1 uM
Fibroblast growth factor receptor 1 (Homo sapiens), sequence (P11362 22-822 limits assumed): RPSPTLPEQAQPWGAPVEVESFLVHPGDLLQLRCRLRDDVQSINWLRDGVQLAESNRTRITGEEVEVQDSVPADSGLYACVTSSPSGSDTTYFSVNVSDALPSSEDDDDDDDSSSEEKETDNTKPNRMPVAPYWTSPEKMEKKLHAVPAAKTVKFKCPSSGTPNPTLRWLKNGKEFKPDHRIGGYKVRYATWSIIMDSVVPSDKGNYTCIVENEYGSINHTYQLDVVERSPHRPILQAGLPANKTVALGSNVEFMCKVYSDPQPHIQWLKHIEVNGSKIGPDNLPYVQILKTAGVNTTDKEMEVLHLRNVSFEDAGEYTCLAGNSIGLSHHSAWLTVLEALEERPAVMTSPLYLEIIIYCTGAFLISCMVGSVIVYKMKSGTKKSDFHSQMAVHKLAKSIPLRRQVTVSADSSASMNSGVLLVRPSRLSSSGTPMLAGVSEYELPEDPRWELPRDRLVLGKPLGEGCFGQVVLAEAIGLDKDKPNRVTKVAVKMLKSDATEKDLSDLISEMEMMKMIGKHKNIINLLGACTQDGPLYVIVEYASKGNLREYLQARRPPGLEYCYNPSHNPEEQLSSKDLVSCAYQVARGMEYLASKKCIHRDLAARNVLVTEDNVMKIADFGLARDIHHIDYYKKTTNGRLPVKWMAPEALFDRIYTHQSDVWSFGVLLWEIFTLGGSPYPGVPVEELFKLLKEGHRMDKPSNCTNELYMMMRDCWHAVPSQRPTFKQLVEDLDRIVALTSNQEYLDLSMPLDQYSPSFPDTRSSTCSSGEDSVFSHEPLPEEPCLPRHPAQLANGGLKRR

[6] = molecular target: Rho-associated protein kinase 1 (Homo sapiens) (UniProt Q13464); assay: Inhibition of ROCK1 at 1 uM
Rho-associated protein kinase 1 (Homo sapiens), sequence (Q13464 2-1354 limits assumed): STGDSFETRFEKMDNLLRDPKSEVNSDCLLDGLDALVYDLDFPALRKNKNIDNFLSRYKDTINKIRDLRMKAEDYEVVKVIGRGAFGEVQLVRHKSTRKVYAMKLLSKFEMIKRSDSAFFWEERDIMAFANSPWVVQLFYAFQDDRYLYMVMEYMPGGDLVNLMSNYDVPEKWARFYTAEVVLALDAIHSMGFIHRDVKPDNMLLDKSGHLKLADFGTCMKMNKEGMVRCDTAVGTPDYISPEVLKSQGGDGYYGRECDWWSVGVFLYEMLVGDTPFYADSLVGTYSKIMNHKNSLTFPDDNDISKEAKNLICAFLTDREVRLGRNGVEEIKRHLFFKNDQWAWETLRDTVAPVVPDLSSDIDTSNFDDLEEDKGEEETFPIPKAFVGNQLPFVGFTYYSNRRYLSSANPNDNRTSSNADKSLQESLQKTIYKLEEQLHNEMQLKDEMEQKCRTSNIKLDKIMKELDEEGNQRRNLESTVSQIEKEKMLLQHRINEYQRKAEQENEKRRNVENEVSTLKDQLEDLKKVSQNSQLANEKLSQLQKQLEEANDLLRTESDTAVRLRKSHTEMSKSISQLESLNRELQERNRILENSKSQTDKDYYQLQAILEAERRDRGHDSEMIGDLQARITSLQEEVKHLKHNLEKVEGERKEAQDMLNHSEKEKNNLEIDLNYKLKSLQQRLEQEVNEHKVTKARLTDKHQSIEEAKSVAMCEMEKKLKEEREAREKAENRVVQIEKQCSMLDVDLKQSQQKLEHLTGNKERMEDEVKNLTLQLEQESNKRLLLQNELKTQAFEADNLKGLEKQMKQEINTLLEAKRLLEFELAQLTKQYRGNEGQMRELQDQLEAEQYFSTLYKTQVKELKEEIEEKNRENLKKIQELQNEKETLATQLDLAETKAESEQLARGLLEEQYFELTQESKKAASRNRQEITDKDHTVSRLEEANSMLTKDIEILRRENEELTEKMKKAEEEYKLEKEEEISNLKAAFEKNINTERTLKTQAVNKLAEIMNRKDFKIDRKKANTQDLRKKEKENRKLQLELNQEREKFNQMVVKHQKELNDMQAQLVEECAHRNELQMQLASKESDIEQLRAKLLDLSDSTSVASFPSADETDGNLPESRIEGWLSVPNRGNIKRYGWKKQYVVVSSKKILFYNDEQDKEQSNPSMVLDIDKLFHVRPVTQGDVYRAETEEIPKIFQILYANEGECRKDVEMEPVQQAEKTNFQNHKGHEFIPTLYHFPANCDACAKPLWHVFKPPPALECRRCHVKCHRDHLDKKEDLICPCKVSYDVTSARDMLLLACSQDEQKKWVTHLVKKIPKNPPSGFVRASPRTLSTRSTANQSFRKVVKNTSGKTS

[7] = Passive permeability in canine kidney cells; assay type: ADME, cell-based, Canis lupus familiaris; conditions: dog; read-out: permeability
[8] = molecular target: Casein kinase I isoform alpha (Homo sapiens) (UniProt P48729); assay: Inhibition of CSNK1A1 at 1 uM
[9] = molecular target: Cyclin-dependent kinase 2/cyclin A (Homo sapiens) (UniProt P24941+P20248+P78396); assay: Inhibition of CDK2/cyclinA at 1 uM; assay type: protein-complex assay
NCI-H460 = assay: Antiproliferative activity against human H460 cells after 72 hrs by resazurin reduction assay; assay type: functional, cell-based; conditions: NCI-H460, 72 h
In short: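 Cells seeded at 3,000 per well, left to adhere overnight, then given inhibitor as a 3-fold serial dilution from 0.0169 nM to 10 μM. After 72 h, 250 μg/mL resazurin was added, followed by 6 h more at 37 °C. Fluorescence was read at ex 560 / em 590 nm.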

[10] = molecular target: T2, Serine/threonine-protein kinase TAO2 (Homo sapiens) (UniProt Q9UL54); assay: Inhibition of TAOK2 at 1 uM
T2 sequence (whole entry): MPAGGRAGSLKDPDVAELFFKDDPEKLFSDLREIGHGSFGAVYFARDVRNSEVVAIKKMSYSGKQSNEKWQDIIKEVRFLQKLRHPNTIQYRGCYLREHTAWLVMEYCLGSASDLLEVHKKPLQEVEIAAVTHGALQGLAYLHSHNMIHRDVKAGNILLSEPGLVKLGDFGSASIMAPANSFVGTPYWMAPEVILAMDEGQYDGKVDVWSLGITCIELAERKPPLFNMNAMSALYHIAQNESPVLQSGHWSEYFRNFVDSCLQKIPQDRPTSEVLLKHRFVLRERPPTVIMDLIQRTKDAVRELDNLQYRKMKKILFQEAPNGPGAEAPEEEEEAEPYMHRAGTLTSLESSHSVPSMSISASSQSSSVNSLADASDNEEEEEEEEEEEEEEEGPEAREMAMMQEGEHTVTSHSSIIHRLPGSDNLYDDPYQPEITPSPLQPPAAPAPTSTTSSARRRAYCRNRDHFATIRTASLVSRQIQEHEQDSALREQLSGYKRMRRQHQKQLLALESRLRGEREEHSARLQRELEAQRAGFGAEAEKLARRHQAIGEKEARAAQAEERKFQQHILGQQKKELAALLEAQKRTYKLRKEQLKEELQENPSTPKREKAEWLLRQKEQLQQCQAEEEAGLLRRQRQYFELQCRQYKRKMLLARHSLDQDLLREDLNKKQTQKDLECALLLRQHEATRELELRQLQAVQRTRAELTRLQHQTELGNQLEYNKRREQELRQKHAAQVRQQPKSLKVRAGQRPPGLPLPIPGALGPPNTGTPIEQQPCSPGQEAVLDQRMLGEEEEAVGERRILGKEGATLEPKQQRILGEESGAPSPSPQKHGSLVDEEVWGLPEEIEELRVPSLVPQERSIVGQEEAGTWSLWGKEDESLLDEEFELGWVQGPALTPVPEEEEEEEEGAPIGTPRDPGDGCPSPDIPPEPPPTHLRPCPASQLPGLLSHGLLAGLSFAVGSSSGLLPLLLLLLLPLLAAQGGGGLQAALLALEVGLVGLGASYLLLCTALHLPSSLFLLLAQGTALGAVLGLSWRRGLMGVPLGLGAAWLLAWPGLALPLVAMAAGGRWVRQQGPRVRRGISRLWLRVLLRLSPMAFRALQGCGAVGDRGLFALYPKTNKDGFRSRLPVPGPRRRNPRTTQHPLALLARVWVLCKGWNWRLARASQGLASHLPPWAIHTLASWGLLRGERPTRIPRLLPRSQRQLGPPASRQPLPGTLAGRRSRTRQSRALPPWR

[11] = molecular target: cAMP-dependent protein kinase catalytic subunit alpha (Homo sapiens) (UniProt P17612); assay: Inhibition of PRKACA at 1 uM

SMILES	inhibition [1] [%]	Ki [2] [nM]	inhibition [3] [%]	inhibition [4] [%]	inhibition [5] [%]	inhibition [6] [%]	Papp [7] [×10⁻⁶ cm/s]	inhibition [8] [%]	inhibition [9] [%]	EC50 (NCI-H460) [nM]	inhibition [10] [%]	inhibition [11] [%]
CC(=O)N1CC[C@@H](Nc2cncc(C(=O)c3cn(C(C)C)c4ncnc(N)c34)n2)[C@H]1c1ccccc1	-2	1100	3	34	6	-5	11	7	12	1700	-5	30
CC(=O)N1CC[C@@H](Nc2cncc(C(=O)c3cn(C(C)C)c4ncnc(N)c34)n2)[C@H]1c1ccc(F)cc1	6	360	1	51	7	5	11	4	34	1900	4	58
CC(C)n1cc(C(=O)c2cncc(N[C@@H]3CCN(C=O)[C@@H]3c3ccc(F)cc3)n2)c2c(N)ncnc21	16	170	7	49	17	4	11	7	44	700	-1	74
